Screens deposited in PubChem BioAssay by Johns Hopkins Ion Channel Center.
MrgX1 ag: agonists of human MrgX1 receptor, primary screen, HEK293 cells, Fluo-4 calcium flux | Fluo-4 calcium fluorescence, agonist mode; hits give high values | B-score at 10 µM | hit rate 0.44% among 310,000;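 active = calcium response B-score plate-corrected fluorescence ratio at least 3 library SD, with starting fluorescence B-score inside 5 SD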
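Material – MrgX1-expressing HEK293 cells · Input – 15,000 cells seeded per well · Dosing – compound as first of three additions · Times – overnight seeding, then 1 h dark dye loading · Measured by – kinetic Fluo-4 NW fluorescence of intracellular calcium · Read-out – B-scored fluorescence response ratio · Benchmarks – positive and negative control wells on each plate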
RGS4 pot: RGS4 potentiators or activators, primary screen, cell-based, HEK293 M3R inducible RGS4, calcium flux; carbachol calcium flux Fluo4; hits give low values; B-score at 10 µM; hit rate 0.92% among 310,000;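 active = B-score of the integrated calcium signal more than 4 SD below the library mean, with starting fluorescence not abnormally high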;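 also: negative B-score means reduced calcium response which marks RGS4 activation or potentiation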
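System: HEK293 FlpIn-TREx cells, stable M3R, doxycycline-inducible RGS4. Timing: overnight RGS4 induction, 30 min dye load 37 °C, 20 min compound RT. Also added: carbachol, ECmax concentration. Measured by: Fluo4 fluorescence kinetic imaging of calcium. Evaluation: integrated calcium ratio converted to B score.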
MrgX1 antagonist: antagonists of human MrgX1 receptor, primary screen, HEK293 cells, Fluo-4 calcium flux; hit rate 1.3% among 310,000; Mas-related G-protein coupled receptor member X1 (Homo sapiens), Q96LB2; BAM8-22 antagonism; hits give low values; B-score at 10 µM;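 active = calcium-response B-score plate-corrected more than 3 library SD below zero, starting fluorescence within 5 deviations, no agonist response on first addition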;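 also: peak minus trough fluorescence over baseline after final BAM8-22 challenge near maximal dose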
RGS4 inh: RGS4 inhibitors, primary screen, cell-based, HEK293 M3R inducible RGS4, calcium flux; Regulator of G-protein signaling 4 (Homo sapiens), P49798; Fluo-4 calcium flux; hits give high values; triggered by carbachol at its EC20; B-score at 10 µM; hit rate 0.45% among 310,000; AID 463165, 2010;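 active = B-score, a plate-corrected calcium signal, over three deviations above library mean, with baseline fluorescence within five deviations of library mean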;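 also: RGS4 expression induced by doxycycline in cells with stable M3 receptor; B-score is computed from the integrated fluorescence ratio over baseline after carbachol; higher B-score means a larger calcium signal and so more RGS4 inhibition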
Target sequence (P49798 whole entry, looked up): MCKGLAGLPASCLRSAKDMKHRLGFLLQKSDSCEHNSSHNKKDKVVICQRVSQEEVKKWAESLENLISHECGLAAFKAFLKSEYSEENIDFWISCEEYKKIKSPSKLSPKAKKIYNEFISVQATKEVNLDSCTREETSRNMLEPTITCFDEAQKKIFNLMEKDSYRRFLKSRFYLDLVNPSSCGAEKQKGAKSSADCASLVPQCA
MrgX1 allo act: positive allosteric modulators of MrgX1, primary screen, HEK293 cells, Fluo-4 calcium flux. hit rate 0.63% among 310,000. AID 588675, 2011. Mas-related G-protein coupled receptor member X1 (Homo sapiens), Q96LB2. B-score at 10 µM. FDSS; hits give high values;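 active = plate-corrected calcium response at least 3 library SD above typical, normal starting fluorescence, not activating the receptor alone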;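 also: compound read alongside a low EC10 to EC30 dose of BAM8-22 agonist; peak minus trough fluorescence over baseline measured at the second addition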
RGS4 act valid: reduced carbachol calcium response, RGS4-induced M3R cells, confirmation, RGS4 activator project, cell-based, HEK293 M3R/RGS4 inducible, calcium flux, duplicate; shares compounds with RGS4 pot; AID 602282, 2012; carbachol calcium flux Fluo4; hit rate 89% among 1,100; inhibition, % at 10 µM;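 active = inhibition above 3 SD of the buffer control wells, cut at about 41% in these data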;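 also: signal is the integrated peak-minus-minimum Fluo4 fluorescence over baseline ratio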
M3R Ca counter: RGS4 activator counter-screen hit in non-induced cells; shares compounds with RGS4 pot; HEK293 M3R non-induced RGS4, Fluo4 calcium flux; after carbachol challenge at its EC90; inhibition, % at 10 µM; hit rate 82% among 1,100;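 active = inhibition exceeding 3 SD of buffer-only control wells, cut at about 26% in these data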;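 also: percent drop in integrated peak-minus-baseline over baseline Fluo4 ratio after carbachol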
An asterisk follows results filed as active; i = inactive; nt = no result given. A selection: hits, their analogues and other compounds. The true share with any hit is near 3.5%.

SMILES | MrgX1 ag | RGS4 pot | MrgX1 antagonist | RGS4 inh | MrgX1 allo act | RGS4 act valid | M3R Ca counter
COc1ccc(-c2csc3ncnc(N4CCN(Cc5ccccc5)CC4)c23)cc1 | i | -7.7* | i | i | i | 0 | 0
CCCc1cc(-c2[nH]ncc2-c2ccc3c(c2)OCCCO3)c(O)cc1O | i | -7.9* | i | i | i | nt | nt
Cn1cccc1/C=N\NC(=O)C1COc2ccccc2O1 (configuration not stated) | i | i | i | i | i | nt | nt
CC1CCCN1CC#CC(O)(c1ccccc1)c1ccccc1 (configuration not stated) | i | -7.9* | i | i | i | 90* | 92*
CCOc1ccccc1NC(=O)C1C2CCC3C(CCC21)C3(Cl)Cl (configuration not stated) | i | -7.9* | i | i | i | 0 | 0
CCN(CC)C(=O)N1c2ccccc2C=Cc2ccccc21 | i | i | i | i | i | nt | nt
N#Cc1ccccc1Cn1cc(/C=N/Nc2ccc([N+](=O)[O-])cn2)c2ccccc21 | i | -11* | -6.2* | i | i | 78* | 84*
COc1ccc(NC(=O)c2ccccc2NS(C)(=O)=O)cc1OC | i | i | i | i | i | nt | nt
CC1=C(C)CS(=O)N(S(=O)(=O)c2ccccc2)C1 (configuration not stated) | i | i | i | i | i | nt | nt
Cc1nn(C)c(C(=O)N/N=C/c2cc3c(cc2Br)OCO3)c1Br | i | i | i | i | i | nt | nt
CCOC(=O)Cc1csc(NC(=S)NC(=O)c2ccc([N+](=O)[O-])cc2)n1 | i | i | i | i | i | nt | nt
O=C(c1cccn2c(=O)c3ccccc3nc12)N1CCN(Cc2ccc3c(c2)OCO3)CC1 | i | i | i | i | i | nt | nt
COC(=O)c1c(C)[nH]c(C(=O)OCC(=O)N(CC(C)C)c2c(N)n(Cc3ccccc3)c(=O)[nH]c2=O)c1C | i | i | i | i | i | nt | nt
CCCN1CCN(c2ncnc3scc(C4COc5ccccc5O4)c23)CC1 (configuration not stated) | i | -12* | i | i | i | 92* | 62*
CC1CCCN(CC(=O)Nc2ccc(S(=O)(=O)N3CCCC3)cc2)C1 (configuration not stated) | i | -9.2* | i | i | i | 85* | 41*
COc1cccc(C2SCC(=O)N2c2ccc(C)cc2)c1OC (configuration not stated) | i | -8.9* | i | i | i | 92* | 86*
COC(=O)c1ccc(OCCN2CCCCCC2)cc1 | i | -7.8* | i | i | i | 66* | 84*
CCCCC(=O)N1CCN(c2nc3ccc(Cl)cc3s2)CC1 | i | i | i | i | i | nt | nt
COc1cc(CN2CC(=O)N(c3ccc(C)c(Cl)c3)C2=S)cc(OC)c1OC | i | i | i | i | i | nt | nt
CC(C)(C)CC(C)(C)NCC(O)COc1ccc2c(c1)CCC2 (configuration not stated) | i | -10* | i | i | i | 92* | 55*
CC1(C)CC(=O)C2=C(C1)N(c1ccc(Cl)cc1)C(=O)C2(O)C(F)(F)F (configuration not stated) | i | -14* | i | i | i | 79* | 27*
